Published values pooled from the literature.
Compare with care: the assays were run in different laboratories.
Target: Activin receptor type-1 (ACVR1, Homo sapiens, UniProt Q04771)
Sequence (Q04771 21-509, as in one of the studies): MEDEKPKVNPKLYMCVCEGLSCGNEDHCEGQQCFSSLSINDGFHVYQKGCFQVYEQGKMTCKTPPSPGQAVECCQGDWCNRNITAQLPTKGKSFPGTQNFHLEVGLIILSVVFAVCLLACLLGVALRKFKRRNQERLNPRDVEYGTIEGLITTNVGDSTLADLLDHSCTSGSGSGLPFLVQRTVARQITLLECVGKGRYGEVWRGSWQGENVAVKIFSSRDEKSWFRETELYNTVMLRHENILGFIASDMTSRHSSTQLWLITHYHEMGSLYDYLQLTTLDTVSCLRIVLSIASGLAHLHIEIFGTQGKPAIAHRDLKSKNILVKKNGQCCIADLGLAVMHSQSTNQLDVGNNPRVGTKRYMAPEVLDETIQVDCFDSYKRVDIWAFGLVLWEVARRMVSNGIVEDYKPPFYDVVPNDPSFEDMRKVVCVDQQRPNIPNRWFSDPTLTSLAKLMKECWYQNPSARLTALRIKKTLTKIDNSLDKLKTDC

Structure (SMILES) | test | setting | measurement | value
COc1ncccc1-c1cnn2ccc(N3CCN(C(=O)OC(C)C)CC3)nc12 | binding, competition with immobilised ligand | 1 µM | remaining binding | 72%
Cn1cc(-c2cccc(N3CCc4c(sc5c4CC(C)(C)C5)C3=O)c2CO)cc(Nc2ccncn2)c1=O | enzyme activity, inhibitor | 1 µM | inhibition | -1%
N#CC1(c2ccccn2)CCN(Cc2cc(C(=O)O)c(=O)n3ccccc23)CC1 | cell-free assay, competition with immobilised ligand | 1 µM | remaining binding | 96%
O=c1[nH]c2ccccc2n1C1CCN(Cc2ccc(-c3[nH]c4cc5ncnc5cc4nc3-c3ccccc3)cc2)CC1 | cell-free assay | 0.5 µM | remaining signal | 102%
Cc1nn(C)cc1-c1nc2c(N3CCN(Cc4ccc(Cl)cc4)CC3)c(Cl)cnc2[nH]1 | binding, competition with immobilised ligand | 1 µM | remaining binding | 90%
Cn1cncc1[C@](O)(COc1ccc(C#N)cc1-c1ccc(OC(F)(F)F)cc1)c1ccc(C#N)cc1 | cell-free assay, competition with immobilised ligand | 1 µM | remaining binding | 78%
Nc1ncc(-c2nc(N3CCOCC3)nc(N3CCOCC3)n2)c(C(F)F)n1 | cell-free assay, competition with immobilised ligand | 10 µM | remaining binding | 83%
CC(C)(C)c1cc(C=C(C#N)C#N)cc(Br)c1O | enzyme activity, inhibitor | 0.5 µM | remaining activity | 102%
